# Key:
# [1] = system: Jurkat; assay: Inhibitory concentration against Jurkat cells; assay type: functional, cell-based; conditions: Homo sapiens
# Outline: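 Jurkat cells were grown in RPMI-1640 with 10% v/v FBS and 1% v/v L-glutamine at 37 °C under humidified 5% CO2, kept below 1 × 10⁶ cells/mL, with viability above 95%. Cells were plated at 1 × 10⁵/well and exposed to 10⁻¹⁰–10⁻⁴ M drug for 72 h, with final DMSO below 0.5% v/v. [³H]-thymidine (0.5 μCi/well) was added at 48 h for the final 24 h, and incorporation was read by β-scintillation counting.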
# [2] = system: HL-60; assay: Inhibitory concentration against HL60 cells; assay type: functional, cell-based; conditions: Homo sapiens
# Outline: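 HL60 (2.5 × 10⁴/well) or Jurkat (1 × 10⁵/well) in RPMI-1640 with 10% FBS and 1% L-glutamine, 5% CO2, 37 °C. Exposed to 10⁻¹⁰–10⁻⁴ M for 72 h, final DMSO below 0.5% v/v. [3H]-thymidine (0.5 μCi) added for the final 24 h. Incorporation counted by β-scintillation.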
IC50 [1] [nM],IC50 [2] [nM],SMILES
101000,1210,CC(=O)C1C(=O)C=C(C)OC1=O (centres undefined) [DEHYDROACETIC ACID]
1700,510,COc1cccc2c1C(=O)c1c(O)c3c(c(O)c1C2=O)C[C@@](O)(C(=O)CO)C[C@@H]3O[C@H]1C[C@H](N)[C@H](O)[C@H](C)O1 [DOXORUBICIN]

# From ChEMBL document CHEMBL1149086, “Antimalarial and antitumor evaluation of novel C-10 non-acetal dimers of 10beta-(2-hydroxyethyl)deoxoartemisinin” (J Med Chem, 2004)
